Test results taken from ChEMBL document CHEMBL1795294, “Modulation of the activity of histone acetyltransferases by long chain alkylidenemalonates (LoCAMs)” (Bioorg Med Chem, 2011).
The source made the active and inactive calls. The rule behind the calls is not given here.

Tests used:
[1] = test system: U-937; assay: Induction of granulocytic differentiation in human U937 after […] using propidium iodide staining by FACS analysis; format: functional, cell-based
[2] = test system: U-937; assay: Induction of apoptosis in human U937 cells at 25 uM after 30 hrs using annexin V/propidium iodide double-staining by FACS analysis; format: functional, cell-based
Procedure, shortened: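 U937 cells at 200,000 cells/mL, 37 °C, 5% CO2, exposed 30 h at 50 or 25 µM. Dose–response runs used 5–200 µM, with IC50 taken as the concentration giving 50% apoptosis. Annexin V/propidium iodide double staining, apoptotic subpopulations counted by FACS. Three independent experiments, mean ± SD.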

[3] = target: Histone deacetylase (Homo sapiens) (UniProt Q13547+O15379+Q9UBN7+Q92769+Q9UQL6+Q8WUI4+Q9BY41+Q96DB2+P56524+Q9UKV0+Q969S8); assay: Inhibition of HDAC in human U937 cells at 50 uM after 15 mins by Western blotting; format: cell-based; conditions: U-937
[4] = target: CREB-binding protein (Homo sapiens) (UniProt Q92793); assay: Inhibition of human recombinant KAT3A expressed in Escherichia coli BL21 using histone H4 peptide as substrate at 50 uM after 2 hrs relative to control
CREB-binding protein (Homo sapiens), sequence (Q92793 2-2442 limits assumed): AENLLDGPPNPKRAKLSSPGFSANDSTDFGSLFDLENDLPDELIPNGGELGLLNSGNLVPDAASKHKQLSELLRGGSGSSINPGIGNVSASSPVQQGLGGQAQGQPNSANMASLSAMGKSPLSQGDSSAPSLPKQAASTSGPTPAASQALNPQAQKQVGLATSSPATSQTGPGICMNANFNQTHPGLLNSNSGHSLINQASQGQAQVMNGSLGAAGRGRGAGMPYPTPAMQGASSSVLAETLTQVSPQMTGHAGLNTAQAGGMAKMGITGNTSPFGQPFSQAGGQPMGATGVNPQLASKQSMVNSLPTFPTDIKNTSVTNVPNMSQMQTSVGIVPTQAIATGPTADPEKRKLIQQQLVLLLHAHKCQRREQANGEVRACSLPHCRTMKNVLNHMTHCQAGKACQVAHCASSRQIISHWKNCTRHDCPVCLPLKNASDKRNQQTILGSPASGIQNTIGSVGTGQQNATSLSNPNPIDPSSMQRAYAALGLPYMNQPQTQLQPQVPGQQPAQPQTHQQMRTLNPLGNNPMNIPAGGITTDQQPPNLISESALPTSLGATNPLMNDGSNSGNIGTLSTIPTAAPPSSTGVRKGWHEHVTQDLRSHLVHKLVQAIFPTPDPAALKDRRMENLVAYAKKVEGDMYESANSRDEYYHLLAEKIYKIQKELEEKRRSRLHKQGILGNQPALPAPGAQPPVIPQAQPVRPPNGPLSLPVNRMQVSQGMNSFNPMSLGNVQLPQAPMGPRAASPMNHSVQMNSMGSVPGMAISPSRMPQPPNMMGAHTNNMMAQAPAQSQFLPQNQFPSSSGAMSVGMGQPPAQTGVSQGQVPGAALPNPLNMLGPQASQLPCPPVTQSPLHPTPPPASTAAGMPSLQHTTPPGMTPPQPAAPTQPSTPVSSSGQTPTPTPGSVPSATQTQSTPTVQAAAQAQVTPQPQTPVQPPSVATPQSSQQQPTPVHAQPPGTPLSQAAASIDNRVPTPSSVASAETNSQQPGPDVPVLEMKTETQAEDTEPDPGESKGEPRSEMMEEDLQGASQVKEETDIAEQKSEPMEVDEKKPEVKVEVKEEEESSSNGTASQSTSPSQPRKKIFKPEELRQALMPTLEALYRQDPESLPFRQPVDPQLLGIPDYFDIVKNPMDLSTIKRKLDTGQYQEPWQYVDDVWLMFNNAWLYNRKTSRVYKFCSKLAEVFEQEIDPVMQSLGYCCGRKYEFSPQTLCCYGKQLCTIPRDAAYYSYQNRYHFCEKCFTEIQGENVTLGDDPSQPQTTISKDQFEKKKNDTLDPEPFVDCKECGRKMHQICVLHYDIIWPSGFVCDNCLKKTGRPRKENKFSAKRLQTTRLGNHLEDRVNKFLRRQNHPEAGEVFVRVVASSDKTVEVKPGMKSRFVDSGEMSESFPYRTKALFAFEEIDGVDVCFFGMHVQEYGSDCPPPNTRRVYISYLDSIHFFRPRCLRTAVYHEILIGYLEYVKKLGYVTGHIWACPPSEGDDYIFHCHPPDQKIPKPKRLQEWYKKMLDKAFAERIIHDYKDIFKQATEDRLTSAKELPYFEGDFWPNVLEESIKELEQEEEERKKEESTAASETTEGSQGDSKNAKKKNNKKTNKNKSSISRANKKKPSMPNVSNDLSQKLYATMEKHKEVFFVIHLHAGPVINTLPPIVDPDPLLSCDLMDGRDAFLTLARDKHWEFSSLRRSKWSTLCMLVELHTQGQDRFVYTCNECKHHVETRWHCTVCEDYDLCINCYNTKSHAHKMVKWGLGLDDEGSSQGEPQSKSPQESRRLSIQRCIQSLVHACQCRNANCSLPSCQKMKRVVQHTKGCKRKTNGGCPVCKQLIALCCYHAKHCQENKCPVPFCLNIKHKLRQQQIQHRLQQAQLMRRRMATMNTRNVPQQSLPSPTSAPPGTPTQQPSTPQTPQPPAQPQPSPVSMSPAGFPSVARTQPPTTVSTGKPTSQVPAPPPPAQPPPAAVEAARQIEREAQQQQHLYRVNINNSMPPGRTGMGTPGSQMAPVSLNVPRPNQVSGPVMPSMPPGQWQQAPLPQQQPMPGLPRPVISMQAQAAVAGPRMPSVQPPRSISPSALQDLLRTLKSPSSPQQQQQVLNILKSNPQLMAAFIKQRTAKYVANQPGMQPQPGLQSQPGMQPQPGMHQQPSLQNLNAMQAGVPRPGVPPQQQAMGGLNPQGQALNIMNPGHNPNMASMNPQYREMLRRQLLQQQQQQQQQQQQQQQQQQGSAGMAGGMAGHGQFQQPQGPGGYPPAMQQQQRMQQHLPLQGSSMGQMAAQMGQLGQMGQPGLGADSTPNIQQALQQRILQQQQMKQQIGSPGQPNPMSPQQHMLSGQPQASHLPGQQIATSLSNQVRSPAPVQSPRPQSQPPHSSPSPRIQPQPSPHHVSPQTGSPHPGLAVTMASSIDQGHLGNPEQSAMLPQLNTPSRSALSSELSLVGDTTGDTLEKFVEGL
Procedure, shortened: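 Recombinant CBP fragment (aa 1098–1877) from E. coli BL21, affinity purified. Spotted on P81 paper in triplicate, washed with TCA/acetone, scintillation DPM compared with negative control, expressed as %.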

[5] = test system: MCF7; assay: Inhibition of histone acetyltransferase in human MCF7 cells assessed as increase of alpha-tubulin acetylation level at 15 and 30 uM after 15 mins by Western blotting
[6] = test system: U-937; assay: Inhibition of histone acetyltransferase in human U937 cells assessed as increase of histone H3 acetylation level at 50 uM after 15 mins by Western blotting; format: cell-based
Procedure, shortened: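 U937 cells treated at 50 µM. Histones prepared by Triton extraction buffer lysis, then overnight 0.2 M HCl extraction at 4 °C, Bradford quantitation. Immunoblot with pan-acetyl-H3 antibody (1:1000), Ponceau Red staining as loading check.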

[7] = test system: U-937; assay: Cell cycle arrest in human U937 cells assessed as accumulation at S phase at 25 uM after 30 hrs using propidium iodide staining by flow cytometry; format: functional, cell-based
Procedure, shortened: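 U937 cells kept at 200,000 cells/mL, 37 °C, 5% CO2, treated 30 h at 50 or 25 µM. Phase distribution by flow cytometry. Three independent experiments, mean ± SD.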

[8] = target: Histone acetyltransferase KAT2B (Homo sapiens) (UniProt Q92831); assay: Increase of human recombinant KAT2B acetylation activity using histone H4 peptide as substrate at 50 uM after 2 hrs
Histone acetyltransferase KAT2B (Homo sapiens), sequence (Q92831 whole entry, looked up, the tested form may be a part): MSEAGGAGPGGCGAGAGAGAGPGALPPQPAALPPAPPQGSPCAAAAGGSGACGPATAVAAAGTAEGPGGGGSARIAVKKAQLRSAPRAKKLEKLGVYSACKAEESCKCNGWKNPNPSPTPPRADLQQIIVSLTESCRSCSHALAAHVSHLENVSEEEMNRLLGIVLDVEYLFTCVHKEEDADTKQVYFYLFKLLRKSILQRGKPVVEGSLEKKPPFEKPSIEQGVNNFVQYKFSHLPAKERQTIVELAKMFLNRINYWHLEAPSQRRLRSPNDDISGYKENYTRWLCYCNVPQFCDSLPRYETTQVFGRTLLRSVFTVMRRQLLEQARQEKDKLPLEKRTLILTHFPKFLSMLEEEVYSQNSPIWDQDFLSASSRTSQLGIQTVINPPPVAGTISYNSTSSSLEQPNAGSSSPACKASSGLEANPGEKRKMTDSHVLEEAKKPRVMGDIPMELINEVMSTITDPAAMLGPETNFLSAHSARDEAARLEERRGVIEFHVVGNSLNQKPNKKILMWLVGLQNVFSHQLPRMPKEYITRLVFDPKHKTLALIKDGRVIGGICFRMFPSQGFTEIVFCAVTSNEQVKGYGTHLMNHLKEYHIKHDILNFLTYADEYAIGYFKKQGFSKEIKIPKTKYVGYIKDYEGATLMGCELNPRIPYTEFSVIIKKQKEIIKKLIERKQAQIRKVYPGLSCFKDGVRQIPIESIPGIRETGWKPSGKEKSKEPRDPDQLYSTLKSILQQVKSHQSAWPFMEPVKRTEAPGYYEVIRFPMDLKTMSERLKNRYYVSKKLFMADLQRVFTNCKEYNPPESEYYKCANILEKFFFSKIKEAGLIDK
Procedure, shortened: (§1)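 Human PCAF (200 ng) in KAT buffer with 10 µg histone H4 peptide (aa 2–24), 20 µM acetyl-CoA with 0.5 µCi/mL [3H]-acetyl-CoA, and compound at 50 µM final, 2 h at 37 °C. Spotted on P81 paper in triplicate, washed with TCA then acetone, scintillation counted. Activity given as % of untreated control (100%).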

[9] = target: Histone acetyltransferase KAT2B (Homo sapiens) (UniProt Q92831); assay: Inhibition of human recombinant KAT2B using histone H4 peptide as substrate at 50 uM after 2 hrs; procedure, shortened: as §1

`CCCCCCCCCCCCCCC(C)=C(C(=O)OCC)C(=O)OCC` was tested, and the Activity [1] was “inactive”, the Activity [2] was “inactive” and the inhibition [3] was “inactive”. The inhibition [4] was “Active”, the inhibition [5] was “inactive” and the inhibition [6] was “inactive”. For the same compound, the Activity [7] was “inactive”.

In the case of `CCCCCCCCCCCCCCC(C(=O)OCC)C(=O)OCC`, the Activity [1] is reported as “inactive”, the Activity [2] is reported as “inactive” and the inhibition [3] is reported as “inactive”. For the same compound, the inhibition [4] was “Active”, the inhibition [5] was “inactive” and the inhibition [6] was “inactive”. For the same compound, the Activity [7] was “inactive”.

In the case of `CCCCCCCCCCCCCCC(O)=C(C(=O)OCC)C(=O)OCC`, the Activity [1] is reported as “inactive”, the Activity [2] is reported as “inactive” and the inhibition [3] is reported as “inactive”. For the same compound, the inhibition [4] was 52%, the inhibition [5] was “inactive” and the inhibition [6] was “inactive”. For the same compound, the Activity [8] was “Active” and the Activity [7] was “inactive”.

For `CCCCCCCCCCCCCCC(N)=C(C(=O)OCC)C(=O)OCC`, the Activity [1] was “inactive”, the Activity [2] was “inactive” and the Activity [7] was “inactive”.

`C=CC/C=C\C/C=C\CCCCCCCc1cccc(O)c1C(=O)O` was tested, and the inhibition [4] was 62%.

In the case of `CCCCCCCCCCCCCCCCC(O)=C(C(=O)OCC)C(=O)OCC`, the Activity [1] is reported as “inactive”, the Activity [2] is reported as “inactive” and the inhibition [3] is reported as “inactive”. The inhibition [4] was “Active”, the inhibition [5] was “inactive” and the inhibition [6] was “inactive”. The Activity [7] was “inactive”.

For `CCCCCCCCCCCCCCCC1C(=O)OC(C)(C)OC1=O`, the Activity [1] was “inactive”, the Activity [2] was “inactive” and the inhibition [3] was “inactive”. For the same compound, the inhibition [4] was “Active”, the inhibition [5] was “inactive” and the inhibition [6] was “inactive”. The inhibition [9] was “Active” and the Activity [7] was “inactive”.

In the case of `CCCCCCCCCCCCCCC(Cl)=C(C(=O)OCC)C(=O)OCC`, the Activity [1] is reported as “inactive”, the Activity [2] is reported as “inactive” and the inhibition [3] is reported as “inactive”. For the same compound, the inhibition [4] was “Active”, the inhibition [5] was “inactive” and the inhibition [6] was “inactive”. The Activity [8] was “Active” and the Activity [7] was “inactive”.

In the case of `CCCCCCCCCCCCCCCC(C(=O)OCC)C(=O)OCC`, the Activity [1] is reported as “inactive”, the Activity [2] is reported as “inactive” and the inhibition [3] is reported as “inactive”. The inhibition [4] was “Active”, the inhibition [5] was “inactive” and the inhibition [6] was “inactive”. The Activity [7] was “inactive”.

`CCCCCCCCCCCCCC(C(=O)OCC)C(=O)OCC` was tested, and the Activity [1] was “inactive”, the Activity [2] was “inactive” and the inhibition [3] was “inactive”. The inhibition [4] was “Active”, the inhibition [5] was “inactive” and the inhibition [6] was “inactive”. For the same compound, the inhibition [9] was “Active” and the Activity [7] was “inactive”.

In the case of `CCCCCCCCCCCCCCC=C1C(=O)OC(C)(C)OC1=O`, the Activity [1] is reported as “inactive”, the Activity [2] is reported as “inactive” and the inhibition [3] is reported as “inactive”. The inhibition [4] was “Active”, the inhibition [5] was “inactive” and the inhibition [6] was “inactive”. The inhibition [9] was “Active” and the Activity [7] was “inactive”.

For `CCCCCCCCCCCCCC(C)=C(C(=O)OCC)C(=O)OCC`, the Activity [1] was “inactive”, the Activity [2] was “inactive” and the inhibition [3] was “inactive”. For the same compound, the inhibition [4] was “Active”, the inhibition [5] was “inactive” and the inhibition [6] was “inactive”. For the same compound, the Activity [7] was “inactive”.
